Rows were chosen to be rich in hits. Some 2% of all compounds tested hit in one or more screens of this group.
HCV core dimer: inhibitors of HCV core protein dimerization, primary screen, biochemical, TR-FRET, high-throughput; TR-FRET GST/Flag-core106 dimerization, 1536-well; inhibition, % at 5 µM; 0.33% of 300,000 active; AID 1899, 2009;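 active means inhibition above the mean of all tested compounds plus 3 SD, set per screening campaign, cut at about 45% in these data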
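System – GST-tagged and Flag-tagged HCV core protein residues 1-106 · Repeats – one well for each compound · Technique – TR-FRET 671 and 617 nm emission · Doses – one concentration, 5 µM, in 0.5% DMSO · Times – 4 h, 22.5 °C incubation · Also added – Eu donor and XL665 acceptor anti-tag antibodies · Measure – percent inhibition of core106 dimerization signal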
DNA FID counter: compounds displacing fluorescent DNA intercalator, primary screen, artefact control for HCV NS3 helicase inhibitor project, biochemical, FID fluorescence; inhibition, % at 7.9 µM; DNA fluorescent intercalator displacement; 0.17% of 290,000 active; AID 1845, 2009; in the data active means inhibition above about 37%;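 further: higher means more ethidium bromide displaced from hairpin DNA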
HCV NS3 hel inh: inhibitors of HCV NS3 helicase, primary screen, biochemical, Cy5 molecular beacon fluorescence | Hepatitis C virus NS3 helicase | NS3 helicase DNA unwinding | inhibition, % at 10.9 µM | 0.56% of 290,000 active;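 active means inhibition above the mean of all tested compounds plus 3 SD, set per campaign, cut at about 35% in these data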
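System: NS3 helicase fragment of HCV / Schedule: 1 h at 25 °C / Control set: DMSO alone as 0% and 110 µM thioflavine S as 100% / Reagent: Cy5/quencher beacon DNA duplex and ATP to start / Technique: Cy5 fluorescence / Replication: singlicate / Evaluation: % inhibition of end-to-start signal ratio versus controls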
MLLE-PAM2 inh: inhibitors of PABP1 MLLE–PAM2 peptide binding, primary screen, biochemical, fluorescence polarization, FITC-PAM2, GST-MLLE; inhibition, % at 20 µM; 0.36% of 360,000 active; in the data active means inhibition above about 35%, passing the limit was not always enough
PABP FP inh: PABP poly(A) RNA binding inhibitors, primary screen, biochemical, fluorescence polarization, uHTS | inhibition, % at 35 µM | 1% of 290,000 active | AID 2014, 2009;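 further: calls also rest on retests at 20 µM and on dose response follow-up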
eIF4H inh: human eIF4H binding inhibitors, primary screen, translation initiation inhibitor project, biochemical, uHTS, fluorescence polarization | Eukaryotic translation initiation factor 4H (Homo sapiens), Q15056 | eIF4H fluorescence polarization binding assay | inhibition, % at 35 µM | 0.94% of 290,000 active;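 further: calls also rest on retests at 20 µM and on dose response follow-up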
Each line names hits and unclear results; the compound was inactive in the other large screens. Unless noted, how the calls were made is not given here.

CCN(CC)S(=O)(=O)c1cc(NC(=O)C(C)N2CCc3ccccc32)ccc1C (centres undefined)	eIF4H inh active
Nc1cccc2cnccc12	eIF4H inh 88
CS(=O)(=O)N1Cc2ccccc2CC1C(=O)O (centres undefined)	PABP FP inh active, eIF4H inh inconclusive
NC(=O)c1cc2c3ccccc3ccn2c1-c1ccccc1	MLLE-PAM2 inh 46, PABP FP inh inconclusive, eIF4H inh inconclusive
CNC(=O)c1[nH]cnc1C(=O)N[C@@H](Cc1ccccc1)C(=O)OC(C)(C)C	PABP FP inh active, eIF4H inh 93
CCCCC(=O)N(C)c1c(C)nc2ccc(C(=O)N(C)CCN(C)C)cn12	none (no result: HCV core dimer, DNA FID counter, HCV NS3 hel inh, PABP FP inh, eIF4H inh)
O=C(Nc1ccc(N2CCCCC2)cc1)c1ccc([N+](=O)[O-])o1	PABP FP inh 18, eIF4H inh 74
CCSc1nc(=S)n(-c2ccccc2)c(C)c1C(C)=O	MLLE-PAM2 inh 43
O=C(CC1SC(=O)N(c2ccccc2)C1=O)Nc1ccc(Cl)cc1 (centres undefined)	none
C[n+]1ccccc1/C=C/c1ccccc1Cl	PABP FP inh 90.4, eIF4H inh 78.8 (no result: HCV core dimer)
CC(C)C(NC(=O)c1ccccc1)C(=O)NC1=NCCS1 (centres undefined)	MLLE-PAM2 inh 43.9
COc1ccc(COC[B-](F)(F)F)cc1	none (no result: HCV core dimer, DNA FID counter, HCV NS3 hel inh, PABP FP inh, eIF4H inh)
COc1ccc2c(CN3CCCCCCC3)cc(=O)oc2c1	none (no result: HCV core dimer, DNA FID counter, HCV NS3 hel inh, PABP FP inh, eIF4H inh)
C[n+]1ccccc1/C=C/c1ccc2ncccc2c1	PABP FP inh 58 (no result: HCV core dimer)
Cc1ccc(-c2cc(-c3ccccc3)c(C#N)c(N)n2)o1	PABP FP inh 118, eIF4H inh inconclusive
Cc1cccc(C(=O)N=c2c(C#N)cc3c(=O)n4cccc(C)c4nc3n2Cc2ccco2)c1	HCV core dimer 60
Cc1nn(C(C)C(=O)NCCc2ccco2)c(=O)c2nn(-c3ccccc3)c(C)c12 (centres undefined)	none
COc1ccc(NC(=O)COc2ccccc2C)cc1S(=O)(=O)N1CCCCC1	none (no result: DNA FID counter, HCV NS3 hel inh, PABP FP inh, eIF4H inh)
COc1ccc([N+](=O)[O-])cc1N(CC(O)CN1CCCCC1)S(=O)(=O)c1ccc(C)cc1 (centres undefined)	PABP FP inh 99, eIF4H inh 112
CCOC(=O)C1CCCN(C(=O)c2cc(-c3ccc(F)cc3)nc3ccccc23)C1 (centres undefined)	none
COCc1ccc(C(=O)NC2CCCc3c2cnn3-c2ccc(C)c(C)c2)o1 (centres undefined)	none
O=C(COC(=O)CCc1nc2ccccc2s1)Nc1nc(-c2ccccc2)cs1	none
CN(c1ccccc1)c1ccc(/C=C(\CCC(=O)O)c2nc3ccccc3s2)cc1[N+](=O)[O-]	HCV core dimer 60.4
COc1cc(CN2CCNC(=O)C2CC(=O)NC2CCC2)cc(OC)c1 (centres undefined)	none
CSCC(=O)Nc1cc(C)on1	none
CCn1c(=O)c(C(=O)CN2CCc3ccccc32)c(N)n(Cc2ccccc2)c1=O	HCV core dimer 51, eIF4H inh inconclusive
CSc1cccc(NC(=S)N2CCC(N(C)C3CCCC3)CC2)c1	PABP FP inh 61, eIF4H inh 2.1
Cc1cc(NC(=O)CSc2cn(CC(=O)N(C(C)C)C(C)C)c3ccccc23)no1	none (no result: PABP FP inh, eIF4H inh)
O=S(=O)(NC1c2cccc3cccc(c23)C1N1CCNCC1)c1ccc(Cl)cc1 (centres undefined)	DNA FID counter 43.2
Cc1nc2c(o1)C(=O)c1ccccc1C2=Nc1ccccc1	none (no result: HCV core dimer, DNA FID counter, HCV NS3 hel inh, PABP FP inh, eIF4H inh)
O=c1[nH]c2cc3ccccc3cc2nc1C(F)(F)F	MLLE-PAM2 inh 41.4
CN(c1ccccc1)S(=O)(=O)c1cccc(NC(=O)CCNC(=O)c2ccco2)c1	none (no result: HCV core dimer, DNA FID counter, HCV NS3 hel inh, PABP FP inh, eIF4H inh)
Cc1nn(CC(=O)N2c3ccccc3NC(=O)C2(C)C)c(C)c1[N+](=O)[O-]	none
CCCCN1CC(COCc2ccccc2)Oc2ccccc2S1(=O)=O (centres undefined)	none (no result: HCV core dimer, DNA FID counter, HCV NS3 hel inh, PABP FP inh, eIF4H inh)
CSc1ccc(OC2(C)CCN(Cc3ccc(-c4ccccn4)cc3)C2)cc1 (centres undefined)	none (no result: HCV core dimer, DNA FID counter, HCV NS3 hel inh, PABP FP inh, eIF4H inh)
COC1CCCN(Cc2cn(C)nc2-c2ccc(Oc3ccccc3)cc2)C1 (centres undefined)	none
CN1CCN(c2ccc(NC(=O)c3ccc(-c4ccc(Br)cc4)o3)cc2)CC1	DNA FID counter 43
CC1C(=O)N(Cc2cn(CC3CCCCC3)nn2)CCS(=O)(=O)N1Cc1ccc(-c2cccc(CO)c2)cc1 (centres undefined)	none (no result: HCV core dimer, DNA FID counter, HCV NS3 hel inh, PABP FP inh, eIF4H inh)
CCn1c(O)c(/C=C/C=C/C=Nc2ccccc2)sc1=S	none
O=C(CCN1CCC2CCC(C2)C1)c1ccccc1 (centres undefined)	MLLE-PAM2 inh 42.4 (no result: HCV core dimer, DNA FID counter, HCV NS3 hel inh, PABP FP inh, eIF4H inh)
Cc1ccc(N=C2NC(=O)S/C2=C\c2ccco2)cc1	eIF4H inh inconclusive
CCN(CC)c1ccc(NC(=O)CSc2ccsc2[N+](=O)[O-])c(C)c1	HCV core dimer 48.6, PABP FP inh 12.1, eIF4H inh inconclusive
CCc1ccc(NC(=O)COC(=O)c2nc3nc(C)cc(C)n3n2)cc1	none (no result: HCV core dimer, DNA FID counter, HCV NS3 hel inh, PABP FP inh, eIF4H inh)
Cc1ccc(NC(=O)COc2ccccc2C(N)=O)cc1S(=O)(=O)N1CCCCCC1	none (no result: HCV core dimer, DNA FID counter, HCV NS3 hel inh, PABP FP inh, eIF4H inh)
Cc1ccc2c(c1)N(C(=O)c1ccco1)C(C)(C)c1ssc(=S)c1-2	PABP FP inh 75, eIF4H inh active
O=C(NC(=S)Nc1ccc(S(=O)(=O)Nc2nccs2)cc1)c1cccnc1	MLLE-PAM2 inh 41
Cc1cccc(S(=O)(=O)Nc2ccc(-n3c(C)nc4ccccc4c3=O)cc2)c1	none (no result: DNA FID counter, HCV NS3 hel inh, PABP FP inh, eIF4H inh)
COc1cc2oc(=O)cc(-c3ccc(-c4ccc(CO)cc4)cc3)c2c(OC)c1OC	none (no result: HCV core dimer, DNA FID counter, HCV NS3 hel inh, PABP FP inh, eIF4H inh)
CC1(C(=O)NS(=O)(=O)c2cccc(OC(F)F)c2)CCN1C(=O)C1CCCCC1 (centres undefined)	none (no result: HCV core dimer, DNA FID counter, HCV NS3 hel inh, PABP FP inh, eIF4H inh)
O=C(COC(=O)/C=C/c1ccco1)Nc1ncc(Cl)cc1Cl	PABP FP inh 59, eIF4H inh 79
Cc1ccc(C(C)C)cc1NC(=O)Nc1ccc([N+](=O)[O-])cc1	none
C/C(=N\N=C1\NC(=O)C(CC(=O)Nc2ccc(Cl)cc2)S1)c1ccco1 (centres undefined)	PABP FP inh 56
O=C(O)CCCCCNC(=O)Nc1ccc2c(c1)OCCO2	none
CC1(C(=O)NC2CCCCCC2)CCN1C(=O)Cc1ccc(-c2ccccc2)cc1 (centres undefined)	none (no result: HCV core dimer, DNA FID counter, HCV NS3 hel inh, PABP FP inh, eIF4H inh)
CCOC(=O)c1c(-c2ccc(C)o2)csc1NC(=O)COC(=O)c1ccc(NC(N)=O)cc1	HCV core dimer 49
O=C(NCc1ccccc1)C1CCCN(C(=O)c2ccc(F)cc2)C1 (centres undefined)	none (no result: HCV core dimer, DNA FID counter, HCV NS3 hel inh, PABP FP inh, eIF4H inh)
O=C1c2ccccc2C(=O)N1c1cccc(-c2csc(Nc3ccc4c(c3)OCO4)n2)c1	HCV core dimer 49 (no result: MLLE-PAM2 inh)
O=c1cc(CN2CCC(Cc3ccccc3)CC2)nc2sccn12	none
CCC(c1nnnn1CC1CCCO1)N(CCCO)Cc1cc2cccc(C)c2[nH]c1=O (centres undefined)	none
Cc1cccc(C(O)c2cnc(C)n2Cc2ccccc2)c1 (centres undefined)	none (no result: HCV core dimer, DNA FID counter, HCV NS3 hel inh, PABP FP inh, eIF4H inh)
COC(=O)CCCC1=CC2=C(c3ccccc3)C(=O)C(C)(OC(=O)C3CCCC3)C(=O)C2=CN1Cc1ccco1 (centres undefined)	PABP FP inh 39 (no result: DNA FID counter, HCV NS3 hel inh)
CSc1nc2oc3c(c2c2nncn12)CC(C)(C)SC3	MLLE-PAM2 inh 45
COc1ccc(C(=O)NC(C)Cc2c[nH]c3ccccc23)cc1 (centres undefined)	none (no result: HCV core dimer, DNA FID counter, HCV NS3 hel inh, PABP FP inh, eIF4H inh)

Screening data as filed in PubChem BioAssay.
